Experiments:
[1] = target: T1, Catechol O-methyltransferase (Homo sapiens, UniProt P21964); test: Inhibition of recombinant human C-terminal His6-tagged MB-COMT expressed in Bacmid using SAM/dopamine as substrate preincubated for 2 hrs followed by substrate addition measured after 25 mins by SAC TAMRA tracer-based fluorescence polarization assay
T1 sequence (P21964 whole entry): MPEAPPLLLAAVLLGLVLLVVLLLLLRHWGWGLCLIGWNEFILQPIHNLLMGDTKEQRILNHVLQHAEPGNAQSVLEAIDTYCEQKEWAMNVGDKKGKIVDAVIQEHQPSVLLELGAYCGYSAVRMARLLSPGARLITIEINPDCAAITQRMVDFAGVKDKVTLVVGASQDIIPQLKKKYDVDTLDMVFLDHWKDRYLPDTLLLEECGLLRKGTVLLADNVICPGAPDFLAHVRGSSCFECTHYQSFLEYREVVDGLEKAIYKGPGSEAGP

[2] = target: T1, Catechol O-methyltransferase; test: Inhibition of recombinant human C-terminal His6-tagged soluble COMT transfected in Escherichia coli BL21-Gold (DE3) using SAM/dopamine as substrate preincubated for 2 hrs followed by substrate addition measured after 25 mins by SAC TAMRA tracer-based fluorescence polarization assay
[3] = target: T2, Catechol O-methyltransferase (Rattus norvegicus, UniProt P22734); test: Inhibition of recombinant rat C-terminal His10-tagged MB-COMT transfected in Escherichia coli BL21-CodonPlus(DE3)-RIPL using SAM/dopamine as substrate preincubated for 2 hrs followed by substrate addition measured after 25 mins by SAC TAMRA tracer-based fluorescence polarization assay
T2 sequence (P22734 whole entry): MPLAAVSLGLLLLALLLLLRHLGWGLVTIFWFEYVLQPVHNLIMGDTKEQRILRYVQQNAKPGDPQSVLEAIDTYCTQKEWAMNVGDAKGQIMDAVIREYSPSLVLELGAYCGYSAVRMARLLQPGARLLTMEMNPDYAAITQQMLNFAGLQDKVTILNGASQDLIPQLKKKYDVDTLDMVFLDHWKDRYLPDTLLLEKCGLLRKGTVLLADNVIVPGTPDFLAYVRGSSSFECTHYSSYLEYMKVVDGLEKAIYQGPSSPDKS

[4] = Intrinsic clearance in rat hepatocytes; format: ADME, cell-based, Hepatocyte; conditions: read-out: CLH
[5] = Intrinsic clearance in human hepatocytes; format: ADME, cell-based, Hepatocyte; conditions: read-out: CLH
[6] = Plasma clearance in rat at 0.5 mg/kg, iv; format: ADME, organism-based
Summary of the method: (§1)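 Rat PK after a single intravenous dose of 0.5 mg/kg given in DMSO. Plasma clearance, volume of distribution and half-life were derived from the plasma data.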

[7] = Plasma concentration in rat at 30 mg/kg, ip after 1 hr; format: ADME, organism-based
Summary of the method: (§2)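 Rats dosed intraperitoneally at 30 or 100 mg/kg. Plasma and cerebrospinal fluid were sampled one hour after dosing, and drug concentrations were measured in each.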

[8] = Volume of distribution in rat at 0.5 mg/kg, iv; format: ADME, organism-based; conditions: in vivo; summary of the method: as §1
Cerebrospinal fluid = test: Drug uptake in rat cerebrospinal fluid at 30 mg/kg, ip after 1 hr; format: ADME, organism-based; conditions: in vivo, BLD = below limit of detection; summary of the method: as §2
[9] = Plasma concentration in rat at 100 mg/kg, ip after 1 hr; format: ADME, organism-based; summary of the method: as §2
[10] = Half life in rat at 0.5 mg/kg, iv; format: ADME, organism-based; conditions: in vivo; summary of the method: as §1
Rattus norvegicus [11] = test: In vivo inhibition of MB-COMT in ip dosed rat assessed as decrease in homovanillic acid level in cerebrospinal fluid after 1 hr; format: functional, organism-based
Summary of the method: (§3)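 Rats were dosed intraperitoneally, and cerebrospinal fluid was collected one hour later. HVA and DOPAC levels were measured and compared with vehicle by ANOVA, with significance set at p<0.05.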

[12] = Drug uptake in rat cerebrospinal fluid at 100 mg/kg, ip after 1 hr; format: ADME, organism-based; conditions: read-out: Drug uptake; summary of the method: as §2
Rattus norvegicus [13] = test: In vivo inhibition of MB-COMT in ip dosed rat assessed as increase in dihydroxyphenylacetic acid level in cerebrospinal fluid after 1 hr; format: functional, organism-based; summary of the method: as §3

SMILES | IC50 [1] [nM] | IC50 [2] [nM] | further results
O=c1ccn(-c2ccnc(-c3ccccc3)c2)cc1O | 456 | 2320 | 
O=c1ccn(-c2ccnc(-c3ccccc3)n2)cc1O | 706 | 2050 | 
Cc1cn2nc(-n3ccc(=O)c(O)c3)ccc2n1 | > 5000 | 1670 | 
CC(C)(C)c1nc(-c2ccnc(-n3ccc(=O)c(O)c3)c2)cs1 | 101 |  | IC50 [3]: 15 nM
O=c1ccn(-c2cccc(-c3ccccc3)c2)cc1O |  |  | CLint scaled [4]: 583 mL/min/kg; CLint scaled [5]: 320 mL/min/kg; clearance [6]: 58 mL/min/kg
O=c1ccn(-c2nccc3ccccc23)cc1O | 962 | 1270 | 
O=c1ccn(-c2nc(-c3ccccn3)cs2)cc1O | > 5000 | > 5000 | 
O=c1ccn(-c2cc(-c3cccnc3)ccn2)cc1O | 574 |  | 
O=c1ccn(-c2nccc(-c3ccccc3)c2F)cc1O | 55 | 946 | 
O=c1ccn(-c2cc(-c3ccc(Cl)c(Cl)c3)ccn2)cc1O | 35 |  | IC50 [3]: 27 nM; CLint scaled [5]: 292 mL/min/kg; clearance [6]: 200 mL/min/kg
O=c1ccn(-c2cc(-c3ccncc3)ccn2)cc1O | 672 |  | 
O=c1ccn(-c2cc(-c3ccccn3)ccn2)cc1O | 826 |  | 
O=c1ccn(-c2cc(-c3cccc(C(F)(F)F)n3)ccn2)cc1O | 84 |  | IC50 [3]: 11 nM
O=c1ccn(-c2cccc(-c3ccccc3)n2)cc1O | 128 | 2580 | 
O=c1ccn(-c2ncccc2-c2ccccc2)cc1O | > 5000 | > 5000 | 
O=c1ccn(-c2cc(-c3cnn(Cc4ccccc4)c3)ccn2)cc1O | 49.5 |  | IC50 [3]: 28 nM
O=c1ccn(-c2cc(-c3ccccc3)ccn2)cc1O | 40 | 3020 | IC50 [3]: 15 nM; concentration at 1 h [7]: 70 nM; Vd [8]: 1.9 L/kg; Drug uptake (Cerebrospinal fluid): BLD; concentration at 1 h [9]: 3600 nM; half-life [10]: 24 min; CLint scaled [4]: 448 mL/min/kg; inhibition (Rattus norvegicus [11]): Dose-dependent effect; CLint scaled [5]: 74 mL/min/kg; concentration at 1 h [12]: 410 nM; clearance [6]: 94 mL/min/kg; inhibition (Rattus norvegicus [13]): Dose-dependent effect

From ChEMBL document CHEMBL3797074, “Synthesis and optimization of N-heterocyclic pyridinones as catechol-O-methyltransferase (COMT) inhibitors” (Bioorg Med Chem Lett, 2016)
